Assay results reported in ChEMBL document CHEMBL1154315, “Discovery of 3-(2-cyano-4-pyridyl)-5-(4-pyridyl)-1,2,4-triazole, FYX-051 - a xanthine oxidoreductase inhibitor for the treatment of hyperuricemia [corrected]” (Bioorg Med Chem Lett, 2009).

Experiments:
[1] = target: T1, Xanthine dehydrogenase/oxidase (Bos taurus, UniProt P80457); test: Inhibition of bovine milk XOR-mediated uric acid formation after 15 mins by spectrophotometer
Rattus norvegicus [2] = test: Reduction of uric acid level in rat serum at 3 mg/kg, po after 6 hrs by phosphotungstic acid method; format: functional; parameters: scale not given: the % may be the effect or the level left
Outline: (§1)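 Rats were dosed orally. Blood was drawn from the orbital sinus 2 or 6 h later, clotted 1 h at room temperature and centrifuged. Serum uric acid was measured by the phosphotungstic acid method. Values are mean ± SD of at least three rats.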

Rattus norvegicus [3] = test: Reduction of uric acid level in rat serum at 0.3 mg/kg, po after 6 hrs by phosphotungstic acid method; format: functional; parameters: scale not given: the % may be the effect or the level left; outline: as §1
Rattus norvegicus [4] = test: Reduction of uric acid level in rat serum at 1 mg/kg, po after 6 hrs by phosphotungstic acid method; format: functional; parameters: scale not given: the % may be the effect or the level left; outline: as §1
CYP3A4 = CYP3A4 (Homo sapiens, UniProt P08684); test: Inhibition of CYP3A4 in human liver microsomes assessed as inhibition of testosterone hydroxylation at 10 uM by HPLC analysis; format: ADME, Microsome; parameters: dose 10 uM; conditions: probe testosterone (hydroxylation)
Sequence of CYP3A4 (P08684 whole entry): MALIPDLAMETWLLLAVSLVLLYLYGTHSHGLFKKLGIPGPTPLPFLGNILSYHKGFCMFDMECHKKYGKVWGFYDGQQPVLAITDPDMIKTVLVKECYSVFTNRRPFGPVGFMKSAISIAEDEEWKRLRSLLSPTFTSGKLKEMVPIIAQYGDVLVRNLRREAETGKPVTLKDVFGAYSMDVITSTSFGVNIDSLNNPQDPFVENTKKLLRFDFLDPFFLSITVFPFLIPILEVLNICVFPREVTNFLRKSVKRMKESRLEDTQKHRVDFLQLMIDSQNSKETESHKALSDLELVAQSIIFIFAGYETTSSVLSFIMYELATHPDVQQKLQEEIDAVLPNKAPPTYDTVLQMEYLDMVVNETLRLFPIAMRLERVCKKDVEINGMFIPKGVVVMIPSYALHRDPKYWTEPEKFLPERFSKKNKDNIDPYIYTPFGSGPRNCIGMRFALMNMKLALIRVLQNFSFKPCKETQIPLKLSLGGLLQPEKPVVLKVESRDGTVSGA

[5] = Cmax in rat at 3 mg/kg, po by LC-MS method; format: ADME, organism-based; parameters: dose 3 mg/kg, route oral; conditions: in vivo
Outline: (§2)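 After oral dosing to rats, jugular vein blood was collected at predetermined times and centrifuged to plasma. Plasma was mixed with acetonitrile containing an internal standard and centrifuged, and the supernatant was analysed by LC–MS.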

[6] = target: T1, Xanthine dehydrogenase/oxidase; test: Inhibition of bovine milk XOR-mediated uric acid formation at 10 uM after 15 mins by spectrophotometer; conditions: cattle, 0.25 h
[7] = Cmax in rat at 1 mg/kg, po by LC-MS method; format: ADME, organism-based; parameters: dose 1 mg/kg, route oral; conditions: in vivo; outline: as §2
Rattus norvegicus [8] = test: Reduction of uric acid level in rat serum at 0.3 mg/kg, po after 2 hrs by phosphotungstic acid method; format: functional; parameters: scale not given: the % may be the effect or the level left
Outline: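 Test compound dosed orally to rats; blood drawn from orbital sinus 2 or 6 h post-dose, clotted 1 h at room temperature, centrifuged. Serum uric acid measured by phosphotungstic acid method. Mean ± SD of at least three rats.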

[9] = Half life in rat at 3 mg/kg, po by LC-MS method; format: ADME, organism-based; parameters: dose 3 mg/kg, route oral; conditions: in vivo
[10] = Bioavailability in rat at 3 mg/kg; format: ADME, organism-based; conditions: in vivo

T1 sequence (P80457 whole entry): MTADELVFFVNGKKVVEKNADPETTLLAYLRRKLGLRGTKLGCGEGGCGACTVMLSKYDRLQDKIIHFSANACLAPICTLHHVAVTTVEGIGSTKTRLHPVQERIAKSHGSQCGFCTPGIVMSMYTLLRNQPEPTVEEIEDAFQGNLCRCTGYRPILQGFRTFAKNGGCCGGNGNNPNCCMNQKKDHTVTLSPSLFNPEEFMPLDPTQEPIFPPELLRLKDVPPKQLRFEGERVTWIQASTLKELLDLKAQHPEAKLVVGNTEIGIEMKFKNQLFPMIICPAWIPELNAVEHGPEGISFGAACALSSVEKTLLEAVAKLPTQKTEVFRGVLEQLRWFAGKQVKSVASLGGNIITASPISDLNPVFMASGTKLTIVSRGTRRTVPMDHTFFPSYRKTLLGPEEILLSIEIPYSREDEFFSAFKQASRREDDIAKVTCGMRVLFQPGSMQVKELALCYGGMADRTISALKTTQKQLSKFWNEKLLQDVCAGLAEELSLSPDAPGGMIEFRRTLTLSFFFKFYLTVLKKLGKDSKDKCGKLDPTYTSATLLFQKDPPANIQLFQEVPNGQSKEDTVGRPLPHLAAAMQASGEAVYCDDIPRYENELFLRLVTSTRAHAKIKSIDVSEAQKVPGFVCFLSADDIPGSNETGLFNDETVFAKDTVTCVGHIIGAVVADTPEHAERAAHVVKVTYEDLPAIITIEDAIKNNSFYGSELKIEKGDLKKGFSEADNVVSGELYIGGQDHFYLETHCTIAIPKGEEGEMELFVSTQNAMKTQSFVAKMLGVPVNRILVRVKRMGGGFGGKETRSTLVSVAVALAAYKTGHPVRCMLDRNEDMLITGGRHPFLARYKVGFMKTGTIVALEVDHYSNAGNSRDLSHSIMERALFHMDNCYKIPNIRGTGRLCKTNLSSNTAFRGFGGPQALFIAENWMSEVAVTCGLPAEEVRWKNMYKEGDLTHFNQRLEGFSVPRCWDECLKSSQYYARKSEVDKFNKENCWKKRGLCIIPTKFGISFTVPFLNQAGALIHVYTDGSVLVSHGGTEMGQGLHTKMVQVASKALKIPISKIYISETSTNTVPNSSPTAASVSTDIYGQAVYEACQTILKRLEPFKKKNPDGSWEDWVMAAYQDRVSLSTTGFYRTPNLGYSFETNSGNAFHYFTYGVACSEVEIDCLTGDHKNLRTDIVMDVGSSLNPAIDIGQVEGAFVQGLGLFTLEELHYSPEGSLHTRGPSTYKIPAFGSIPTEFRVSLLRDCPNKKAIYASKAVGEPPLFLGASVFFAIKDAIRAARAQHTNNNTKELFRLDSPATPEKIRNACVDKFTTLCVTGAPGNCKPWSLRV

Row | IC50 [1] [µM] | Structure (SMILES) | Activity (Rattus norvegicus [3]) [%] | also measured
1 | 0.024 | CC(C)COc1ccc(-c2n[nH]c(-c3ccncc3)n2)cn1 | 13.4 | Activity (Rattus norvegicus [2]): 13.4%
2 | 0.13 | c1cncc(-c2n[nH]c(-c3ccncc3)n2)c1 | – | Activity (Rattus norvegicus [4]; dose 1 mg/kg): -7.7%; inhibition at 10 µM (CYP3A4): 10.4%
3 | 0.0049 | CC(C)COc1ccc(-c2n[nH]c(-c3ccncc3)n2)cc1C#N | 36.3 | –
4 | 0.0079 | Clc1cc(-c2n[nH]c(-c3ccncc3)n2)ccn1 | – | Activity (Rattus norvegicus [4]; dose 1 mg/kg): 26.5%; Cmax [5]: 4360 ng/mL; inhibition at 10 µM (CYP3A4): 54.1%
5 | – | CSc1cc(-c2nc(-c3ccnc(C#N)c3)n[nH]2)ccn1 | -3.7 | –
6 | – | CC(C)COc1cc(-c2nc(-c3ccnc(C#N)c3)n[nH]2)ccn1 | 1.9 | –
7 | – | CC(C)CSc1cc(-c2nc(-c3ccnc(C#N)c3)n[nH]2)ccn1 | -1.4 | –
8 | – | N#Cc1cc(-c2n[nH]c(-c3ccnc(-c4ccccc4)c3)n2)ccn1 | 4.2 | –
9 | 0.039 | N#Cc1cc(-c2n[nH]c(-c3ccnc(Cl)c3)n2)ccn1 | 33.6 | Cmax [5]: 5340 ng/mL; inhibition at 10 µM (CYP3A4): 3.6%
10 | 0.018 | N#Cc1cc(-c2n[nH]c(-c3ccnc(C#N)c3)n2)ccn1 | 32 | –
11 | 0.0099 | Brc1cc(-c2n[nH]c(-c3ccncc3)n2)ccn1 | -6.2 | –
12 | 0.048 | Fc1cc(-c2n[nH]c(-c3ccncc3)n2)ccn1 | -0.2 | inhibition at 10 µM (CYP3A4): 40.2%
13 | 0.0068 | c1ccc(-c2cc(-c3n[nH]c(-c4ccncc4)n3)ccn2)cc1 | -0.4 | –
14 | 0.17 | c1cc(-c2n[nH]c(-c3ccncc3)n2)ccn1 | – | Activity (Rattus norvegicus [4]; dose 1 mg/kg): -6.8%; inhibition at 10 µM (CYP3A4): 18.5%
15 | – | c1ccc(-c2n[nH]c(-c3ccncc3)n2)nc1 | – | inhibition at 10 µM [6]: 31%; inhibition at 10 µM (CYP3A4): 20.3%
16 | 0.028 | Cc1cc(-c2nc(-c3ccncc3)n[nH]2)ccn1 | -0.4 | Cmax [7]: 1240 ng/mL; inhibition at 10 µM (CYP3A4): 24.7%
17 | 0.31 | Cc1cc(-c2n[nH]c(-c3ccnc(C)c3)n2)ccn1 | 26.1 | inhibition at 10 µM (CYP3A4): 15.3%
18 | 0.038 | N#Cc1ccc(-c2n[nH]c(-c3ccncc3)n2)cn1 | – | Activity (Rattus norvegicus [4]; dose 0.3 mg/kg, in the assay text read “at 0.3 mg/kg” for “at 1 mg/kg”): -4%

Row | IC50 [1] [µM] | Structure (SMILES) | Activity (Rattus norvegicus [3]) [%] | also measured
19 | 0.17 | Cc1cc(-c2nc(-c3ccc(OCC(C)C)nc3)n[nH]2)ccn1 | 13 | –
20 | 0.59 | CC(C)COc1ccc(-c2n[nH]c(-c3ccnc(C#N)c3)n2)cn1 | – | Activity (Rattus norvegicus [2]): -6.1%
21 | 0.03 | Cc1cc(-c2nc(-c3ccc(Cl)c([N+](=O)[O-])c3)n[nH]2)ccn1 | 19.8 | –
22 | 0.0033 | COc1ccc(-c2n[nH]c(-c3ccncc3)n2)cc1[N+](=O)[O-] | 19.6 | –
23 | 0.0047 | O=[N+]([O-])c1cc(-c2n[nH]c(-c3ccncc3)n2)ccc1Cl | 0.9 | –
24 | 0.17 | CSc1cc(-c2nc(-c3ccnc(C)c3)n[nH]2)ccn1 | 19.2 | –
25 | 0.059 | Cc1cc(-c2n[nH]c(-c3ccnc(-c4ccccc4)c3)n2)ccn1 | 8 | –
26 | 0.063 | Cc1cc(-c2n[nH]c(-c3ccnc(OCC(C)C)c3)n2)ccn1 | 2.3 | Cmax [5]: 1440 ng/mL
27 | 0.046 | Cc1cc(-c2n[nH]c(-c3ccnc(SCC(C)C)c3)n2)ccn1 | 4.5 | –
28 | 0.059 | Cc1cc(-c2n[nH]c(-c3ccnc(C#N)c3)n2)ccn1 | 41.1 | Cmax [5]: 3970 ng/mL; inhibition at 10 µM (CYP3A4): 4.7%
29 | 0.089 | Cc1cc(-c2n[nH]c(-c3ccnc(Cl)c3)n2)ccn1 | 32.9 | Cmax [5]: 4070 ng/mL
30 | 0.017 | COc1ccc(-c2n[nH]c(-c3ccnc(C)c3)n2)cc1[N+](=O)[O-] | 19.3 | –
31 | 0.031 | COCCOCCOc1ccc(-c2nc(-c3ccnc(C)c3)n[nH]2)cc1C#N | 52 | –
32 | 0.01 | Cc1cc(-c2nc(-c3ccc(OCC(C)C)c([N+](=O)[O-])c3)n[nH]2)ccn1 | 39.1 | –
33 | 0.0037 | CC(C)COc1ccc(-c2n[nH]c(-c3ccncc3)n2)cc1[N+](=O)[O-] | 33.7 | –
34 | 0.017 | Cc1cc(-c2nc(-c3ccc(OCC(C)C)c(C#N)c3)n[nH]2)ccn1 | 46 | –
35 | – | Oc1ncnc2[nH]ncc12 [ALLOPURINOL] | -3.3 | Activity (Rattus norvegicus [8]): 35.9%
36 | 0.0053 | N#Cc1cc(-c2n[nH]c(-c3ccncc3)n2)ccn1 [TOPIROXOSTAT] | 51.1 | half-life [9]: 19.7 h; Activity (Rattus norvegicus [8]): 59.9%; bioavailability [10]: 69.6%; inhibition at 10 µM (CYP3A4): 18.6%
